Reference: ChEMBL document CHEMBL2424619, “Small-molecule ligands of methyl-lysine binding proteins: optimization of selectivity for L3MBTL3” (J Med Chem, 2013)

What was measured:
[1] = biological target: Lysine-specific demethylase 5A (Homo sapiens, UniProt P29375); experiment: Inhibition of JARID1A (unknown origin) after 30 mins by AlphaScreen assay
Outline: (§1)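 AlphaScreen competition with histone peptide. Compounds in 3-fold, 10-point dilutions, top 10 or 30 μM; buffer 20 mM Tris pH 8.0, 25 mM NaCl, 2 mM DTT, 0.05% Tween-20. Protein-peptide mix 30 min RT, then streptavidin donor plus nickel-chelate acceptor beads (GST acceptor beads for GST-tagged PHF23, JARID1A) 30 min RT dark. […] Protein-free His6-biotin peptide counterscreen.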

[2] = biological target: T1, Scm-like with four MBT domains protein 1 (Homo sapiens, UniProt Q9UHJ3); experiment: Inhibition of SFMBT1 (unknown origin) after 30 mins by AlphaScreen assay; outline: as §1
T1 sequence (Q9UHJ3 whole entry): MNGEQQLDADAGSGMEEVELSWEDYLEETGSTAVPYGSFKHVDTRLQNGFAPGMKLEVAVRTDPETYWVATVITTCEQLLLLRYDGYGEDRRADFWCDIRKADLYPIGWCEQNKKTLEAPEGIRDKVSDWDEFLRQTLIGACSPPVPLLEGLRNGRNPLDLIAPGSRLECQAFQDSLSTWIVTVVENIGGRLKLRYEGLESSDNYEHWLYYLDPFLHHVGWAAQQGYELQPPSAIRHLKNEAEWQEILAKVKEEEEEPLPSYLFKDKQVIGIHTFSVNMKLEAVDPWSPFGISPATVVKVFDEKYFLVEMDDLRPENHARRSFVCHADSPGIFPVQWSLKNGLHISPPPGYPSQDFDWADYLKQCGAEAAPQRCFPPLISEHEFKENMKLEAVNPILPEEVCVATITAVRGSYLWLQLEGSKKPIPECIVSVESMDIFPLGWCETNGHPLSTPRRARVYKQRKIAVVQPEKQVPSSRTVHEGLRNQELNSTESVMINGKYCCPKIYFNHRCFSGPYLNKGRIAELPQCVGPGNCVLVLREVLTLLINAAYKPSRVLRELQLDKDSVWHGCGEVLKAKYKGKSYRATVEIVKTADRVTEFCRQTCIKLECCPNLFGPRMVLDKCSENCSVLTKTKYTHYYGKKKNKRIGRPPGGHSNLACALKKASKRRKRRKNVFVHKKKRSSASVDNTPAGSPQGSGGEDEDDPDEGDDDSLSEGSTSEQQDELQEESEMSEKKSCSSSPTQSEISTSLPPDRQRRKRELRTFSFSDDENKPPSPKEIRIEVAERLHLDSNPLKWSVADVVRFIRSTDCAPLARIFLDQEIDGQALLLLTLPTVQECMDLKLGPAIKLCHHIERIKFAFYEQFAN

[3] = biological target: PHD finger protein 23 (Homo sapiens, UniProt Q9BUL5); experiment: Inhibition of PHF23 (unknown origin) after 30 mins by AlphaScreen assay
Outline: (§2)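 AlphaScreen competition with histone peptide. Compounds in 3-fold, 10-point dilutions, top 10 or 30 μM; buffer 20 mM Tris pH 8.0, 25 mM NaCl, 2 mM DTT, 0.05% Tween-20. Protein-peptide mix 30 min RT, then streptavidin donor plus nickel-chelate acceptor beads (GST acceptor beads for GST-tagged PHF23, JARID1A) 30 min RT dark. Protein-free His6-biotin peptide counterscreen.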

[4] = test system: HEK-293T; experiment: Cytotoxicity against HEK293T/17 cells assessed as cell viability up to 100 uM after 24 hrs by CellTiter-Glo luminescence assay; assay type: cell-based; conditions: human
Outline: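 Cell viability by CellTiter-Glo luminescence, compound tested up to 100 μM.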

[5] = biological target: T2, Chromobox protein homolog 7 (Homo sapiens, UniProt O95931); experiment: Inhibition of CBX7 (unknown origin) after 30 mins by AlphaScreen assay; outline: as §2
T2 sequence (O95931 whole entry): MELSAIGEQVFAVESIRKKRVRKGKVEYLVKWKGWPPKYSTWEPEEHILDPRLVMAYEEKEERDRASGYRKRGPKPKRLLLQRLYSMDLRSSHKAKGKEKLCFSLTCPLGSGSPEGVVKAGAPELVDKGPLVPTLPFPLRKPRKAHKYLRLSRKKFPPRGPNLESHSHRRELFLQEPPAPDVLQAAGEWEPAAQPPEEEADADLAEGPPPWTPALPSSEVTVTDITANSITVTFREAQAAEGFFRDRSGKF

[6] = biological target: T3, E3 ubiquitin-protein ligase UHRF1 (Homo sapiens, UniProt Q96T88); experiment: Inhibition of UHRF1 (unknown origin) after 30 mins by AlphaScreen assay; outline: as §1
T3 sequence (Q96T88 whole entry): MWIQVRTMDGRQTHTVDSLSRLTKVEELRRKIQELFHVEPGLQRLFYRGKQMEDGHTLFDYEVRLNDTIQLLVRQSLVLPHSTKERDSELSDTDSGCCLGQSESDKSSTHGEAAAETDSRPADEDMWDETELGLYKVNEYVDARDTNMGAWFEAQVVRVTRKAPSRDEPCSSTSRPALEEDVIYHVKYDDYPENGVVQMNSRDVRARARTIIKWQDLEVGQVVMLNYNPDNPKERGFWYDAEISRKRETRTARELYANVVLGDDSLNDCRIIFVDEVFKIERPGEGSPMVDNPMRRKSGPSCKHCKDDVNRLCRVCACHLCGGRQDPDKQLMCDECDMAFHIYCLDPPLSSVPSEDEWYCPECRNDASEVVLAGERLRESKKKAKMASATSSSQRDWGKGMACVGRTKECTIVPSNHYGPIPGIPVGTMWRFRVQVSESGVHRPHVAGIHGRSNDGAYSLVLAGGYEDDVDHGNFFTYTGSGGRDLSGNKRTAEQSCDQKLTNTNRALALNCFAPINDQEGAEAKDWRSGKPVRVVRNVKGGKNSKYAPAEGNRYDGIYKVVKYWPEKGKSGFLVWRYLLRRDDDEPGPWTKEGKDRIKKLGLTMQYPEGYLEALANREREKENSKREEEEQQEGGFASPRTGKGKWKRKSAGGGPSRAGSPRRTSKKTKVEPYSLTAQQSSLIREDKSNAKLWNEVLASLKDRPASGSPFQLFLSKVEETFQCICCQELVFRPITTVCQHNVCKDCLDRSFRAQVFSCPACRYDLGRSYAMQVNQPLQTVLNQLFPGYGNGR

[7] = biological target: TP53-binding protein 1 (Homo sapiens, UniProt Q12888); experiment: Inhibition of 53BP1 (unknown origin) after 30 mins by AlphaScreen assay; outline: as §1
[8] = biological target: T4, Lethal(3)malignant brain tumor-like protein 4 (Homo sapiens, UniProt Q8NA19); experiment: Inhibition of L3MBTL4 (unknown origin) after 30 mins by AlphaScreen assay; outline: as §2
T4 sequence (Q8NA19 whole entry): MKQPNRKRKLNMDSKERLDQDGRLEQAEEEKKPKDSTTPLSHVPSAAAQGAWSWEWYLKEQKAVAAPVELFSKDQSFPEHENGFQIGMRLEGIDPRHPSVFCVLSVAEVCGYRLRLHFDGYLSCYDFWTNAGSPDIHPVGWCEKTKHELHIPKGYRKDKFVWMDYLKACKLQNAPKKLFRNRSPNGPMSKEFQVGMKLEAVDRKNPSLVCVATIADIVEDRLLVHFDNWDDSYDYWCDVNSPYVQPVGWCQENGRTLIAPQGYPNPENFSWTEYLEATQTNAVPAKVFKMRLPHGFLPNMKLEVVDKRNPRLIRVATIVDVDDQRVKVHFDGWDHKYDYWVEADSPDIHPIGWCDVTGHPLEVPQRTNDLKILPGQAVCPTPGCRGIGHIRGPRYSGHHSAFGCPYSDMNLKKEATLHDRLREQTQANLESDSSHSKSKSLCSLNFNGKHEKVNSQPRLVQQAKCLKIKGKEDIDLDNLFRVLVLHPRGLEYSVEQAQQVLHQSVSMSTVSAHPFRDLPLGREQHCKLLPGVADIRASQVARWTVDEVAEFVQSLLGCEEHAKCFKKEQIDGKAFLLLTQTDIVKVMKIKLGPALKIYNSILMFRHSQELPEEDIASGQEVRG

[9] = biological target: MBT domain-containing protein 1 (Homo sapiens, UniProt Q05BQ5); experiment: Inhibition of MBTD1 (unknown origin) after 30 mins by AlphaScreen assay; outline: as §2
[10] = biological target: T5, Lethal(3)malignant brain tumor-like protein 3 (Homo sapiens, UniProt Q96JM7); experiment: Inhibition of L3MBTL3 (unknown origin) after 30 mins by AlphaScreen assay; outline: as §2
T5 sequence (Q96JM7 whole entry): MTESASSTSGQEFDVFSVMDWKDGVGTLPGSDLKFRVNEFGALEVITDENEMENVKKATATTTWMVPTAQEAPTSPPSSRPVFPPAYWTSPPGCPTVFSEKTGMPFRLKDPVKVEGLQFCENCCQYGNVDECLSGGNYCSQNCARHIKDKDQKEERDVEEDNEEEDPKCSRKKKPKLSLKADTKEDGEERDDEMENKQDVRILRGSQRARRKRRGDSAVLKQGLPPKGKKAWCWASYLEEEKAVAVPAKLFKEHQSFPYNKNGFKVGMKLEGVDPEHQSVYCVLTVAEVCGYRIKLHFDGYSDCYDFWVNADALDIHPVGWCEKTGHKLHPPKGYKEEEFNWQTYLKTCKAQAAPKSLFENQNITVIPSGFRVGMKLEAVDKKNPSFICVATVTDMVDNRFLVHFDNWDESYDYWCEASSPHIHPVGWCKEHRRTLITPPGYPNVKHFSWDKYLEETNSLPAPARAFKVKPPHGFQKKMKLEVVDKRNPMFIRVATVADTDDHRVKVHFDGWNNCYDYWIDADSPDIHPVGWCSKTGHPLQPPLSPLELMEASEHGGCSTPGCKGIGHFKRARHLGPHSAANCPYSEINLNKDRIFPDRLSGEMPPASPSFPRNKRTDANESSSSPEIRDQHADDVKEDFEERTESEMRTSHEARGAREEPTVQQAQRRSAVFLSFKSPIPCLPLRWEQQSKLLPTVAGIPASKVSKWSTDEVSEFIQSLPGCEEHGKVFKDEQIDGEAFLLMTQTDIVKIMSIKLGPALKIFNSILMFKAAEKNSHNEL

Sequence of TP53-binding protein 1 (Q12888 whole entry): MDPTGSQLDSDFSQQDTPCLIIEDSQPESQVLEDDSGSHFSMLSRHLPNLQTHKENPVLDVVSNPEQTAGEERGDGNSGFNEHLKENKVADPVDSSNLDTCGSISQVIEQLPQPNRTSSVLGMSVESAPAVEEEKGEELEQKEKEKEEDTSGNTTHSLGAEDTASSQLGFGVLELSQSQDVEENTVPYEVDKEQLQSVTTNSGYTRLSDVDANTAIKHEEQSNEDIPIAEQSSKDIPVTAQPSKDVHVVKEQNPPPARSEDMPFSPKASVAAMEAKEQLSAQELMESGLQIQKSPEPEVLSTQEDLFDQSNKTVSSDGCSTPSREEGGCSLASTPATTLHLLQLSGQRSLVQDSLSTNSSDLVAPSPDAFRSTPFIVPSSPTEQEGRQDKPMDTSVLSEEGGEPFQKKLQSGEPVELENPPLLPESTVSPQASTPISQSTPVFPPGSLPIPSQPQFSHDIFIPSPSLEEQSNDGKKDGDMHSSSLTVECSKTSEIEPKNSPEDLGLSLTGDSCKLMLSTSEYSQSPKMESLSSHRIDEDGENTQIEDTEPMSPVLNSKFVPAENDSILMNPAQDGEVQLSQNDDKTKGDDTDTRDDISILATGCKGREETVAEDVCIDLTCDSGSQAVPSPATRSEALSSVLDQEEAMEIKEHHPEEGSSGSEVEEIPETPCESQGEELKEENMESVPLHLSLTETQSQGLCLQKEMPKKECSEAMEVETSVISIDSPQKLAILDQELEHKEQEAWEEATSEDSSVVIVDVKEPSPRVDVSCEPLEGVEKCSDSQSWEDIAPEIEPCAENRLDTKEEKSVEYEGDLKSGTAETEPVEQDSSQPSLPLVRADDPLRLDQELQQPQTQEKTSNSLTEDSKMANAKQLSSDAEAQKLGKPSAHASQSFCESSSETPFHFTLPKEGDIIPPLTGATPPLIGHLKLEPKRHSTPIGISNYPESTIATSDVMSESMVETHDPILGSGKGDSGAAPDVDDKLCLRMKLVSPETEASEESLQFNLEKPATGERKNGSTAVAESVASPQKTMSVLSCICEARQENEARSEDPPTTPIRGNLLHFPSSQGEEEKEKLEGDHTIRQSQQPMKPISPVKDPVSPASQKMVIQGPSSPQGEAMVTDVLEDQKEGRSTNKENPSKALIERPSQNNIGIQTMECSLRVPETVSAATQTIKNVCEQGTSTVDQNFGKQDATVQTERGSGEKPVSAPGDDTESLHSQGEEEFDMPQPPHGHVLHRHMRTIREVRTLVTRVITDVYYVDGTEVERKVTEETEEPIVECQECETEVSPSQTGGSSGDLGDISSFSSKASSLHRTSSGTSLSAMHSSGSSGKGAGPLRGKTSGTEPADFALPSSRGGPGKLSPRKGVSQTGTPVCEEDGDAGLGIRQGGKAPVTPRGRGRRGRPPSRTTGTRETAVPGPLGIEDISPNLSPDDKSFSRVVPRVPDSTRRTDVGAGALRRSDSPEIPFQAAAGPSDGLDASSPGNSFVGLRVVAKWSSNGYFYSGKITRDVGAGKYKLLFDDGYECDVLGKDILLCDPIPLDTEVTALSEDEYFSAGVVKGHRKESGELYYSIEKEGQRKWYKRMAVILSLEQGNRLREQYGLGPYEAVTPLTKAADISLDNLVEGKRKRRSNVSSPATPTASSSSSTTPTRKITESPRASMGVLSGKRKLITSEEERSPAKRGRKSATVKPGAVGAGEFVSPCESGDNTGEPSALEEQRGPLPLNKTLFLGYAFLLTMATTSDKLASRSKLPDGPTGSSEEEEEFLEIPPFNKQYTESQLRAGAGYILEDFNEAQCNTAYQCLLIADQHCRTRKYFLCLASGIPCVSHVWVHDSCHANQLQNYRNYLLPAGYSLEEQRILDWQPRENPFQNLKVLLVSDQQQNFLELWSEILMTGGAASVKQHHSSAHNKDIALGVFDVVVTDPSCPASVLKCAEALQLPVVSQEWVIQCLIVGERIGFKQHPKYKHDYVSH
Sequence of Lysine-specific demethylase 5A (P29375 whole entry): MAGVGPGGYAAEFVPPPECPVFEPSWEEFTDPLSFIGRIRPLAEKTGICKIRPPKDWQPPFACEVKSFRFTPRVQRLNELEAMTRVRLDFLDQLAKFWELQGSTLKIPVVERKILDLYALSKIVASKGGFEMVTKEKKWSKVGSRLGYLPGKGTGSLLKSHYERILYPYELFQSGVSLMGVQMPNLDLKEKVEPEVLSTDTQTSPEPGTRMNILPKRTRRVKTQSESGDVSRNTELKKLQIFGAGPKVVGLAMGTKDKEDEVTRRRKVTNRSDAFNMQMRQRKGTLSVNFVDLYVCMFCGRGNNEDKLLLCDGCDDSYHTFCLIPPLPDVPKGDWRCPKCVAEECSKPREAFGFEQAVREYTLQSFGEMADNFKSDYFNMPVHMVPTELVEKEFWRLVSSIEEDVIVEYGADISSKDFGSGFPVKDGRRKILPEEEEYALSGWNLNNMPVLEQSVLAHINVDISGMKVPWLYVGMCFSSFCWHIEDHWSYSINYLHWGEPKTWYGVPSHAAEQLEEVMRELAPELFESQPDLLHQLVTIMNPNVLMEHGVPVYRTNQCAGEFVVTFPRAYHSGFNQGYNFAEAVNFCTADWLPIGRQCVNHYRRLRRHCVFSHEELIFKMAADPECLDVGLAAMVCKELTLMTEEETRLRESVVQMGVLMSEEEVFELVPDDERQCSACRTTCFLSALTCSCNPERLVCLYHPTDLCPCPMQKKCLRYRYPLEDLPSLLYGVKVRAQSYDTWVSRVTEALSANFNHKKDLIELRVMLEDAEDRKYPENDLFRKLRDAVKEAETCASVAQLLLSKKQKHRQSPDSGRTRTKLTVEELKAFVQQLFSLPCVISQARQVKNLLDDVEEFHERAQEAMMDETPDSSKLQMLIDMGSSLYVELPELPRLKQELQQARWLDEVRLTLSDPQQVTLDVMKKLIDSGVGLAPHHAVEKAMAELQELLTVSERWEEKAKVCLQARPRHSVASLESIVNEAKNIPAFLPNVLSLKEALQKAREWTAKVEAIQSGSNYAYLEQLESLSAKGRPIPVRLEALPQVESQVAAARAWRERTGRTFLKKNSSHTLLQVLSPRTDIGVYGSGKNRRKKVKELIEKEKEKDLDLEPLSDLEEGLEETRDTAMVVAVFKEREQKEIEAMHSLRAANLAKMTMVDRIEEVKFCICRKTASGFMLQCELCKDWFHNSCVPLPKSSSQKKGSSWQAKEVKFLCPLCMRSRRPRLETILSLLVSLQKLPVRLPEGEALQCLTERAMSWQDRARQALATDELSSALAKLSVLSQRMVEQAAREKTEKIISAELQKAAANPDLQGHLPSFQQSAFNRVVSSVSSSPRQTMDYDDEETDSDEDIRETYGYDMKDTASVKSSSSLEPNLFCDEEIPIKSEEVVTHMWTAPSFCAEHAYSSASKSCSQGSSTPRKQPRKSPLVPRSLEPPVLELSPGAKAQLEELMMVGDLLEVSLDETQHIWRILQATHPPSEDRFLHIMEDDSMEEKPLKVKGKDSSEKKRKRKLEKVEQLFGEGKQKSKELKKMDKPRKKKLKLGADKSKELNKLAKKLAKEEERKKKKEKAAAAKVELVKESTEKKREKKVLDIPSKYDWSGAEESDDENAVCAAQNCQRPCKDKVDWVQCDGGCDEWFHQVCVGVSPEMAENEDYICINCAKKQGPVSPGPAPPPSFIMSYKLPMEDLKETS
Sequence of PHD finger protein 23 (Q9BUL5 whole entry): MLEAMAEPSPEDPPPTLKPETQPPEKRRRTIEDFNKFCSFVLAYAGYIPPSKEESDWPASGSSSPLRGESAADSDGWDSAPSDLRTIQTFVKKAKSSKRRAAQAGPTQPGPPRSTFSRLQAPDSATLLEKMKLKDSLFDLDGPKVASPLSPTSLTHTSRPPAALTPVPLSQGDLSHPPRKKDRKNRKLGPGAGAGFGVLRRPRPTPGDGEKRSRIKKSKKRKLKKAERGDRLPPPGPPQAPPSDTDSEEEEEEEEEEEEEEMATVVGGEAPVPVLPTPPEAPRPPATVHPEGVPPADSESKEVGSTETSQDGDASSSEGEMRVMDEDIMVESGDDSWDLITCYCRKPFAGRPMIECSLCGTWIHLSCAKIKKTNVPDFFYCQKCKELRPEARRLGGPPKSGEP
Sequence of MBT domain-containing protein 1 (Q05BQ5 whole entry, the tested form may be a part): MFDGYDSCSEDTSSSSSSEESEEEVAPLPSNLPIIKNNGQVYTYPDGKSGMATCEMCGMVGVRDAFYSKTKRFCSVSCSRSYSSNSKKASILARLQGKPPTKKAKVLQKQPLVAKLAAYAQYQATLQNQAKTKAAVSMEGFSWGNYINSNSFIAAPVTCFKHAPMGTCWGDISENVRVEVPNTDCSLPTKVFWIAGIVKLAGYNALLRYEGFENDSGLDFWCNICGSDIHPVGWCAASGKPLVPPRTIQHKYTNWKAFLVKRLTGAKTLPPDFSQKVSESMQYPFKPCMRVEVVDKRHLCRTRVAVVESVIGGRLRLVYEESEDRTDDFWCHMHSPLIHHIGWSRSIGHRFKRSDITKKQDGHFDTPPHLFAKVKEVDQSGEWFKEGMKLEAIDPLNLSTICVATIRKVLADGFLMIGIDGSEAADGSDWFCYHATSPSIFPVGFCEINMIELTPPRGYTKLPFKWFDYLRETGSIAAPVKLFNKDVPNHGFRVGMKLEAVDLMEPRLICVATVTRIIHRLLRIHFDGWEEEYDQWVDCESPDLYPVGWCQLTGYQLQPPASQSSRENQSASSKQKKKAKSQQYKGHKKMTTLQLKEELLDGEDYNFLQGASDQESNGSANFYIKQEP

| Compound | IC50 [6] [µM] | IC50 [7] [µM] | IC50 [10] [µM] | further results |
| --- | --- | --- | --- | --- |
| O=C(c1ccc(C(=O)N2CCC(N3CCCC3)CC2)cc1)N1CCC(N2CCCC2)CC1 | > 10 | > 10 | – | IC50 [1]: > 10 µM; IC50 [2]: > 10 µM; IC50 [3]: > 10 µM; Activity [4]: Non-toxic; IC50 [5]: > 10 µM; IC50 [8]: > 10 µM; IC50 [9]: > 10 µM |
| O=C(c1cccc(Br)c1)N1CCC(N2CCCC2)CC1 | – | – | 4.1 | – |
| CCN1Cc2ccc(NC(=O)c3cccc(Br)c3)cc2C1 | – | – | 1.2 | – |
| O=C(c1cccc(Br)c1)N1CC2CCC(C1)C2N1CCCC1 (centres undefined) | – | – | 3.2 | – |
| O=C(c1ccc(C(=O)N2CCN(C3CCCC3)CC2)cc1)N1CCC(N2CCCC2)CC1 | > 10 | > 10 | – | – |
